Assay results taken from ChEMBL document CHEMBL5724801, “EUbOPEN Chemogenomics Library - Multiplex” (2024).
Values joined by “and” are separate entries in the source; they are usually repeats but may differ in a detail not shown here. Equal values may be shown once.

System: Fibroblast
Test: Multiplex assay against human fibroblast
Type: toxicity, cell-based
Outline: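 On a CQ1 microscope at 37°C and 5% CO2, live cells were imaged after compound addition. They had been stained at seeding with Hoechst33342, BioTracker Green Microtubule Cytoskeleton Dye, MitoTracker Red and Annexin V Alexa Fluor 680. CellPathfinder machine-learning gating assigned cells to Hoechst high-intensity objects or normal cells, normal cells to healthy, pyknosed or fragmented nuclei, and pyknosed cells to mitotic or apoptotic. Tubulin, mitochondrial-mass and membrane-permeability phenotypes are per cents of healthy-nucleus cells.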

[1] = 12 h, 1 µM, compound concentration 1 uM
[2] = 12 h, 10 µM, compound concentration 10 uM
[3] = 24 h, 1 µM, compound concentration 1 uM
[4] = 24 h, 10 µM, compound concentration 10 uM
[5] = 48 h, 1 µM, compound concentration 1 uM
[6] = 48 h, 10 µM, compound concentration 10 uM

COc1ccc(CC(=O)NC(N/C(=N/C#N)Nc2cccc3ncccc23)C(C)(C)C)cc1OC (stereo not given)
Population Fragmented Nuclei (%) [1]: 9.24% and 8.25%
Population Healthy Nuclei (%) [1]: 64.67% and 81.55%
Population Hoechst High Intensity Objects (%) [1]: 0%
Population Membrane Permeable-Phenotype (%) [1]: 1.68% and 2.98%
Population Mitochondria Different-Phenotype (%) [1]: 8.4% and 6.55%
Population Mitotic Cells (%) [1]: 95.83% and 85.71%
Population Normal (%) [1]: 100%
Population Pyknosed Nuclei (%) [1]: 26.09% and 10.19%
Population Tubulin-Different-Phenotype (%) [1]: 12.61% and 16.67%
Total Cell Count [1]: 184 and 206
Population Apoptotic (%) [2]: 10.96% and 24.49%
Population Fragmented Nuclei (%) [2]: 7.46% and 8.67%
Population Healthy Nuclei (%) [2]: 56.22% and 63.01%
Population Hoechst High Intensity Objects (%) [2]: 0%
Population Membrane Permeable-Phenotype (%) [2]: 9.73% and 2.75%
Population Mitochondria Different-Phenotype (%) [2]: 7.96% and 16.51%
Population Mitotic Cells (%) [2]: 89.04% and 75.51%
Population Normal (%) [2]: 100%
Population Pyknosed Nuclei (%) [2]: 36.32% and 28.32%
Population Tubulin-Different-Phenotype (%) [2]: 26.55% and 38.53%
Total Cell Count [2]: 201 and 173
Population Fragmented Nuclei (%) [3]: 11.21% and 6.25%
Population Healthy Nuclei (%) [3]: 68.16% and 81.25%
Population Hoechst High Intensity Objects (%) [3]: 0%
Population Membrane Permeable-Phenotype (%) [3]: 3.95% and 0%
Population Mitochondria Different-Phenotype (%) [3]: 10.53% and 7.1%
Population Mitotic Cells (%) [3]: 95.65% and 76.92%
Population Normal (%) [3]: 100%
Population Pyknosed Nuclei (%) [3]: 20.63% and 12.5%
Population Tubulin-Different-Phenotype (%) [3]: 19.08% and 13.02%
Total Cell Count [3]: 223 and 208
Population Fragmented Nuclei (%) [4]: 5.12% and 8.43%
Population Healthy Nuclei (%) [4]: 64.65% and 75.3%
Population Hoechst High Intensity Objects (%) [4]: 0%
Population Membrane Permeable-Phenotype (%) [4]: 7.19% and 2.4%
Population Mitochondria Different-Phenotype (%) [4]: 10.07% and 8%
Population Mitotic Cells (%) [4]: 92.31% and 70.37%
Population Normal (%) [4]: 100%
Population Pyknosed Nuclei (%) [4]: 30.23% and 16.27%
Population Tubulin-Different-Phenotype (%) [4]: 33.09% and 40.8%
Total Cell Count [4]: 215 and 166
Population Apoptotic (%) [5]: 0% and 18.75%
Population Fragmented Nuclei (%) [5]: 7.56% and 7.18%
Population Healthy Nuclei (%) [5]: 85.29% and 85.17%
Population Hoechst High Intensity Objects (%) [5]: 0%
Population Membrane Permeable-Phenotype (%) [5]: 0.99% and 1.12%
Population Mitochondria Different-Phenotype (%) [5]: 11.82% and 3.37%
Population Mitotic Cells (%) [5]: 100% and 81.25%
Population Normal (%) [5]: 100%
Population Pyknosed Nuclei (%) [5]: 7.14% and 7.66%
Population Tubulin-Different-Phenotype (%) [5]: 5.42% and 14.04%
Total Cell Count [5]: 238 and 209
Population Apoptotic (%) [6]: 27.78% and 30.77%
Population Fragmented Nuclei (%) [6]: 8.23% and 15.18%
Population Healthy Nuclei (%) [6]: 83.98% and 78.01%
Population Hoechst High Intensity Objects (%) [6]: 0%
Population Mitochondria Different-Phenotype (%) [6]: 12.89% and 4.03%
Population Mitotic Cells (%) [6]: 72.22% and 69.23%
Population Normal (%) [6]: 100%
Population Pyknosed Nuclei (%) [6]: 7.79% and 6.81%
Population Tubulin-Different-Phenotype (%) [6]: 17.01% and 47.65%
Total Cell Count [6]: 231 and 191

C=CC(=O)N1CCC[C@@H](n2nc(C(=O)Nc3ccc(CC(=O)N(C)C)c(C)c3C)c3c(N)ncnc32)C1
Population Fragmented Nuclei (%) [1]: 10.1% and 3.17%
Population Healthy Nuclei (%) [1]: 56.73% and 73.02%
Population Hoechst High Intensity Objects (%) [1]: 0%
Population Membrane Permeable-Phenotype (%) [1]: 1.69% and 0.72%
Population Mitochondria Different-Phenotype (%) [1]: 9.32% and 5.8%
Population Mitotic Cells (%) [1]: 97.1% and 80%
Population Normal (%) [1]: 100%
Population Pyknosed Nuclei (%) [1]: 33.17% and 23.81%
Population Tubulin-Different-Phenotype (%) [1]: 14.41% and 5.8%
Total Cell Count [1]: 208 and 189
Population Apoptotic (%) [2]: 5.56% and 8.57%
Population Fragmented Nuclei (%) [2]: 8.2% and 7.93%
Population Healthy Nuclei (%) [2]: 62.3% and 70.73%
Population Hoechst High Intensity Objects (%) [2]: 0%
Population Membrane Permeable-Phenotype (%) [2]: 9.65% and 7.76%
Population Mitochondria Different-Phenotype (%) [2]: 11.4% and 13.79%
Population Mitotic Cells (%) [2]: 94.44% and 91.43%
Population Normal (%) [2]: 100%
Population Pyknosed Nuclei (%) [2]: 29.51% and 21.34%
Population Tubulin-Different-Phenotype (%) [2]: 21.93% and 32.76%
Total Cell Count [2]: 183 and 164
Population Apoptotic (%) [3]: 18.18% and 16.67%
Population Fragmented Nuclei (%) [3]: 12.88% and 6.53%
Population Healthy Nuclei (%) [3]: 68.24% and 78.39%
Population Hoechst High Intensity Objects (%) [3]: 0%
Population Membrane Permeable-Phenotype (%) [3]: 3.77% and 2.56%
Population Mitochondria Different-Phenotype (%) [3]: 7.55% and 8.33%
Population Mitotic Cells (%) [3]: 81.82% and 83.33%
Population Normal (%) [3]: 100%
Population Pyknosed Nuclei (%) [3]: 18.88% and 15.08%
Population Tubulin-Different-Phenotype (%) [3]: 13.21% and 10.26%
Total Cell Count [3]: 233 and 199
Population Fragmented Nuclei (%) [4]: 12.56% and 7.73%
Population Healthy Nuclei (%) [4]: 67.34% and 70.72%
Population Hoechst High Intensity Objects (%) [4]: 0%
Population Membrane Permeable-Phenotype (%) [4]: 8.96% and 3.12%
Population Mitochondria Different-Phenotype (%) [4]: 9.7% and 14.06%
Population Mitotic Cells (%) [4]: 95% and 84.62%
Population Normal (%) [4]: 100%
Population Pyknosed Nuclei (%) [4]: 20.1% and 21.55%
Population Tubulin-Different-Phenotype (%) [4]: 23.13% and 33.59%
Total Cell Count [4]: 199 and 181
Population Apoptotic (%) [5]: 13.79% and 22.22%
Population Fragmented Nuclei (%) [5]: 7.48% and 7.76%
Population Healthy Nuclei (%) [5]: 81.1% and 84.02%
Population Hoechst High Intensity Objects (%) [5]: 0%
Population Membrane Permeable-Phenotype (%) [5]: 0.97% and 1.63%
Population Mitotic Cells (%) [5]: 86.21% and 77.78%
Population Normal (%) [5]: 100%
Population Pyknosed Nuclei (%) [5]: 11.42% and 8.22%
Population Tubulin-Different-Phenotype (%) [5]: 5.34% and 12.5%
Total Cell Count [5]: 254 and 219
Population Apoptotic (%) [6]: 22.22% and 18.75%
Population Fragmented Nuclei (%) [6]: 7.14% and 11.46%
Population Healthy Nuclei (%) [6]: 84.29% and 80.21%
Population Hoechst High Intensity Objects (%) [6]: 0%
Population Membrane Permeable-Phenotype (%) [6]: 3.39% and 5.84%
Population Mitochondria Different-Phenotype (%) [6]: 12.99% and 3.9%
Population Mitotic Cells (%) [6]: 77.78% and 81.25%
Population Normal (%) [6]: 100%
Population Pyknosed Nuclei (%) [6]: 8.57% and 8.33%
Population Tubulin-Different-Phenotype (%) [6]: 19.21% and 29.22%
Total Cell Count [6]: 210 and 192
